Data set [1] addresses T1, Potassium voltage-gated channel subfamily A member 5 (Homo sapiens, UniProt P22460). Put plainly: Blockade of Kv1.5 channel expressed in LTK cells at 1 uM by patch clamp method. Type of data set: functional, cell-based. The gist of the method: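 Whole-cell patch clamp on Ltk- cells overexpressing Kv1.5, cultured 24–72 h and induced with dexamethasone for 24 h. Pipette solution was KCl/K2ATP/K4BAPTA/MgCl2/Hepes at pH 7.2; bath was NaCl/KCl/CaCl2/MgCl2/Hepes/glucose at pH 7.4. Cells were held at −70 mV and stepped to +60 mV for 1 s at 0.2 Hz. Current at pulse end was compared to control at 1 uM inhibitor.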
(In general: The patch-clamp technique gives a direct electrical read-out from membranes.)

The target of data set [2] is T1, Potassium voltage-gated channel subfamily A member 5. The data set can be described thus: Blockade of Kv1.5 channel expressed in LTK cells by patch clamp method. Type of data set: functional, cell-based. The gist of the method:
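Dexamethasone-induced (24 h) Ltk- cells expressing Kv1.5 were recorded by series-resistance-compensated whole-cell patch clamp, with 1 s steps from −70 to +60 mV at 0.2 Hz (pH 7.2 pipette, pH 7.4 bath). After control currents stabilized, inhibitor was perfused at rising concentrations, each to maximal block. IC50 was obtained by nonlinear regression.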

In data set [3] the target is Voltage-gated inwardly rectifying potassium channel KCNH2 (Homo sapiens, UniProt Q12809). Put plainly: Inhibition of hERG. Type of data set: toxicity. A general note: Block of hERG is tested as a sign of cardiac risk.
Chain of Voltage-gated inwardly rectifying potassium channel KCNH2 (Q12809 whole entry): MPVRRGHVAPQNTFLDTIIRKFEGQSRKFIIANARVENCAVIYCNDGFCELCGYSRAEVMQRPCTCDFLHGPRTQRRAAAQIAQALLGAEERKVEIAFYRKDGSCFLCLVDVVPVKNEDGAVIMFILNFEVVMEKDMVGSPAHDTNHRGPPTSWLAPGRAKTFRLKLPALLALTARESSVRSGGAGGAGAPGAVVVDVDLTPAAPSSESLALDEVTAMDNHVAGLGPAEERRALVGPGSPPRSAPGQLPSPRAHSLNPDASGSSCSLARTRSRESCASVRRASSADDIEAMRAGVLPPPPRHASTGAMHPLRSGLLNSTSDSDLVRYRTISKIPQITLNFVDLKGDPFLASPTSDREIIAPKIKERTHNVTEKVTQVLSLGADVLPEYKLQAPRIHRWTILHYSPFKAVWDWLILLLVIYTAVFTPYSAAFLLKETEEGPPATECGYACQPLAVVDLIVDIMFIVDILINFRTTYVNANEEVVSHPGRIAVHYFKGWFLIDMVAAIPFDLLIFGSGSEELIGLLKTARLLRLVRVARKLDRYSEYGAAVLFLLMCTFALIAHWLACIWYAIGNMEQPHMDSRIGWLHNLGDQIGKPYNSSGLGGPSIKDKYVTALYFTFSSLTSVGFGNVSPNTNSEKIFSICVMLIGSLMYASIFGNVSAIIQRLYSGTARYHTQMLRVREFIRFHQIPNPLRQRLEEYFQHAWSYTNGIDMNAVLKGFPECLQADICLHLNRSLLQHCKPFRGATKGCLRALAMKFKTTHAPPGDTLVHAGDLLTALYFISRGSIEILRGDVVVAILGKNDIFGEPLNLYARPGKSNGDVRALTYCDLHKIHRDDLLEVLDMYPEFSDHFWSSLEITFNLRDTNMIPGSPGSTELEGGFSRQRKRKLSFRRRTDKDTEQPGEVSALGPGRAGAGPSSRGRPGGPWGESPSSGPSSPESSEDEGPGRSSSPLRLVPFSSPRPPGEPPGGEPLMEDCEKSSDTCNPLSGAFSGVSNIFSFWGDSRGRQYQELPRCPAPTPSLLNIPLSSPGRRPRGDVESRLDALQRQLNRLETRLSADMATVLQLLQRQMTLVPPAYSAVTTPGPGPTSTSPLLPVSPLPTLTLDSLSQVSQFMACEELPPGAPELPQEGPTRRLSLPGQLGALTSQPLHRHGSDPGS
The target of data set [4] is Potassium voltage-gated channel subfamily A member 3 (Homo sapiens) (UniProt P22001). Put plainly: Inhibition of Kv1.3 channel.
Chain of Potassium voltage-gated channel subfamily A member 3 (Homo sapiens) (P22001 whole entry): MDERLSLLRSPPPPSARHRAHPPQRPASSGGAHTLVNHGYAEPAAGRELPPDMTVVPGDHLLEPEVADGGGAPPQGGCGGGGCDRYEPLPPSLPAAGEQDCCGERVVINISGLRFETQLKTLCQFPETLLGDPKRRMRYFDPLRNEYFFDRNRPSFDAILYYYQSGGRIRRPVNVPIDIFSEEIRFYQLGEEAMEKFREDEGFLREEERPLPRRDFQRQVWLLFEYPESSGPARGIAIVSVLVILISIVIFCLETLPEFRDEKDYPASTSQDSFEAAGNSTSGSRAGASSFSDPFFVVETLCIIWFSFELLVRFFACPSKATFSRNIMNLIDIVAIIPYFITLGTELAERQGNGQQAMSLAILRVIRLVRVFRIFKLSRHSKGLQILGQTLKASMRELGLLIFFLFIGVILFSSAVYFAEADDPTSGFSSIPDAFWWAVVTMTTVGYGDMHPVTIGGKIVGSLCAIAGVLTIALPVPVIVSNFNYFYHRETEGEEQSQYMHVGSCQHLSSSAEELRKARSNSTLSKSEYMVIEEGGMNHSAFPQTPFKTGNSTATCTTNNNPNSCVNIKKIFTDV
In data set [5] the target is Voltage-gated L-type calcium channel (Homo sapiens, UniProt Q13936+Q13698+Q01668+O60840). Put plainly: Inhibition of L type calcium channel. It is filed as protein assay.
The subject of data set [6] is Sus scrofa. The data set can be described thus: Increase in atrial effective refractory period in pig at 30 mg/kg after 15 mins. It is filed as functional, Cardiac atrium.
Data set [7] deals with Sus scrofa. The data set can be described thus: Effect on ventricular effective refractory period in pig at 30 mg/kg after 15 mins. The conditions noted are these: Cardiac ventricle. Details: dose 30 mg/kg. It is filed as functional, organism-based.

Calls of active or inactive are those of the source. No cut-off for these calls is given here.

T1 sequence (P22460 whole entry): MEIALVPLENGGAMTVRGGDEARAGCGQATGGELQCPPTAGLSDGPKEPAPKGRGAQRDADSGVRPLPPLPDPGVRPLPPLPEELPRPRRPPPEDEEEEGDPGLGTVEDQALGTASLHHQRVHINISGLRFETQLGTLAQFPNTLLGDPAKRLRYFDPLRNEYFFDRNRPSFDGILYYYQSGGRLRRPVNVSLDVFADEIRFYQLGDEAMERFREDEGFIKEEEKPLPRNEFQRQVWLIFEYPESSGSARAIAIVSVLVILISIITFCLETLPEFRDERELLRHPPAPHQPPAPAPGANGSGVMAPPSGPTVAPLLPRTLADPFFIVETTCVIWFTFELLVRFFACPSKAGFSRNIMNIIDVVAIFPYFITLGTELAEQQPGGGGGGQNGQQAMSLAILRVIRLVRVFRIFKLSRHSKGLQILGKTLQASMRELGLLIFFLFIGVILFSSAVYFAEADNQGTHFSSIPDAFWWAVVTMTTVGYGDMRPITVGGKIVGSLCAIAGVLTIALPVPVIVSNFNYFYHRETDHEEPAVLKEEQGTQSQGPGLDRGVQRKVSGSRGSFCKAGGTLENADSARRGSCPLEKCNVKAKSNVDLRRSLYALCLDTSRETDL

Consider `COc1ccc(CCn2ncc(C(=O)c3ccc(C(C)C)cc3)n2)cc1`, for which the Activity in data set [1] was determined as 97%.

On to `COc1ccc(CCn2ncc(C(=O)c3ccc(Cl)cc3)n2)cc1`, for which the Activity in data set [1] was 85%.

Consider `CCc1ccc(C(=O)c2cnn(CCc3ccc(OC)cc3)n2)cc1`, for which the Activity in data set [1] was determined as 86%.

Turning to `COc1ccc(CCn2cc(C(=O)c3ccc(C)c(C)c3)nn2)cc1`, the outcome in data set [2] was inactive.

As for `COc1ccc(CCN2C(=O)CSC2c2ccc(C)c(C)c2)cc1` (configuration not stated), in data set [2], the IC50 (commonly the concentration that inhibits the measured activity by half) came to 137 nM.

As to `COc1ccc(CCn2ncc(C(=O)c3ccc(Cl)c(Cl)c3)n2)cc1`, the Activity in data set [1] came out at 88%.

As for `COc1ccc(CCn2ncc(C(=O)c3ccc(N(C)C)cc3OC)n2)cc1`, the Activity in data set [1] was found to be 0%.

As for `COc1ccc(CCn2ncc(C(=O)c3ccc(OC)cc3)n2)cc1`, the Activity in data set [1] was 84%.

Compound `COc1ccc(CCn2ncc(C(=O)c3ccccc3Cl)n2)cc1` yielded an Activity in data set [1] of 22%.

In turn, `COc1ccc(CCn2ncc(C(=O)c3ccc(C)c(C)c3)n2)cc1` came in with an IC50 in data set [2] of 294 nM. Besides, the Activity in data set [1] is 90%; in data set [3] it was above 50 µM; in data set [4], 10.1 µM; in data set [5], 26 µM; in data set [6], 12%. Further, the outcome in data set [7] was inactive.

Take `COc1ccc(CCn2ncc(C(=O)c3ccc(N(C)C)cc3)n2)cc1`: the Activity in data set [1] came to 99%.

These data come from ChEMBL document CHEMBL1148681, “Synthesis and evaluation of (2-phenethyl-2H-1,2,3-triazol-4-yl)(phenyl)methanones as Kv1.5 channel blockers for the treatment of atrial fibrillation” (Bioorg Med Chem Lett, 2006).
